This passage reports Activity results from ChEMBL document CHEMBL3580644, “Synthesis of piperlongumine analogues and discovery of nuclear factor erythroid 2-related factor 2 (Nrf2) activators as potential neuroprotective agents” (J Med Chem, 2015).

Active and inactive are the calls of the source. No cut-off for these calls is given here.

Series [1] in a line: Cytoprotection activity against H2O2-induced cytotoxicity in rat PC12 cells assessed as increase in cell viability at 20 uM pre-incubated for 24 hrs before H2O2 exposure for 12 hrs by MTT assay. Type of series: functional, PC-12. In general terms: Tetrazolium assays rely on reduction of a dye to a coloured formazan, in cell work by metabolically active cells.
A short description of series [2]: Cytotoxicity against human L02 cells assessed as reduction in cell viability at 20 uM to 100 uM incubated for 24 hrs by MTT assay. Type of series: cell-based. The conditions noted are these: l02, 24 h.
Series [3] relates to PC-12. Description: Induction of antioxidant genes expression in rat PC12 cells assessed as increase in NQO1 mRNA level at 20 uM incubated for 6 hrs by qRT-PCR method. Type of series: functional, cell-based. Put shortly:
(§1)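 PC12 cells, 1×10^6 per 60-mm dish, 1 day, then 20 μM compound for 0, 3, 6 and 12 h; total RNA isolated, quantified by 260/280 absorbance; mRNA by real-time RT-PCR normalized to GAPDH; mean ± SD of three independent experiments versus 0 h.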

For series [4], the system named is PC-12. Briefly: Induction of antioxidant genes expression in rat PC12 cells assessed as increase in GCLC mRNA level at 20 uM incubated for 6 hrs by qRT-PCR method. Type of series: functional, cell-based. In outline: as §1
The test system of series [5] is PC-12. Description: Reduction in cytosolic Nrf2 protein level in rat PC12 cells at 20 uM incubated for 2 to 8 hrs by Western blotting method. Type of series: functional, cell-based. Put shortly: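 Seeded at 1×10^6 cells per 60-mm dish for 24 h, PC12 cells were treated with 20 μM compound for 0, 2, 4 and 8 h. Whole-cell, cytosolic and nuclear protein extracts were then prepared and Nrf2 probed by Western blot.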

Series [6] deals with T1, Nuclear factor erythroid 2-related factor 2 (Rattus norvegicus) (UniProt O54968).
T1 sequence (whole entry): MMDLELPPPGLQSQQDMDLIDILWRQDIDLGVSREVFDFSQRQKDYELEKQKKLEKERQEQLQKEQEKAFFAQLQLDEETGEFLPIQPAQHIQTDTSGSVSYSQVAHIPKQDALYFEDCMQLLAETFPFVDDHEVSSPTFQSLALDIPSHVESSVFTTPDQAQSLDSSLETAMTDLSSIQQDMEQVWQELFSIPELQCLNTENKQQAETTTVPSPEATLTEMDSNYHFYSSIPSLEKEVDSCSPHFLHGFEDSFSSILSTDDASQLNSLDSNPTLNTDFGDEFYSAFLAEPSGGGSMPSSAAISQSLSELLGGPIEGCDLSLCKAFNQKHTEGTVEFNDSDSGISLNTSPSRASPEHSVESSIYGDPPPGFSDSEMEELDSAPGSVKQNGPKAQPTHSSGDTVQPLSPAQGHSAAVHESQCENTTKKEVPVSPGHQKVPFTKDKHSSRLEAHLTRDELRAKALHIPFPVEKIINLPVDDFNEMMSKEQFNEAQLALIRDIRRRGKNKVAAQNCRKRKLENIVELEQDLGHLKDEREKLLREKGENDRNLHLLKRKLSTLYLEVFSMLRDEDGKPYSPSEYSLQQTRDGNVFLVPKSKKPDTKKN
Briefly: Induction of Nrf2 nuclear translocation in rat PC12 cells at 20 uM incubated for 2 to 8 hrs by Western blotting method. Type of series: cell-based. Particulars: PC-12. Put shortly: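 PC12 cells (1×10^6) in 60-mm dishes, 24 h, then 20 μM compound for 0, 2, 4 and 8 h; nuclear, cytosolic and whole-cell extracts prepared; Nrf2 detected by Western blot.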

Series [7] has as its system PC-12. Description: Induction of antioxidant genes expression in rat PC12 cells assessed as increase in GCLM mRNA level at 20 uM incubated for 6 hrs by qRT-PCR method. Type of series: functional, cell-based. Put shortly: as §1
Series [8] has as its system PC-12. Briefly: Cytoprotection activity against H2O2-induced cytotoxicity in rat PC12 cells assessed as increase in cell viability pre-incubated for 24 hrs before H2O2 exposure for 12 hrs by MTT assay. Type of series: functional, cell-based.
Series [9] concerns PC-12. Briefly: Cytoprotection activity against H2O2-induced oxidative stress in rat PC12 cells assessed as reduction in ROS generation at 10 and 20 uM pre-incubated for 24 hrs before H2O2 exposure for 5 hrs by DCFH-DA dye based fluorescent microscopy. Type of series: functional, cell-based.
Series [10] concerns the target T1, Nuclear factor erythroid 2-related factor 2 (Rattus norvegicus). Description: Induction of Nrf2-mediated antioxidant genes expression in rat PC12 cells assessed as increase in TrxR1 protein expression at 10 and 20 uM incubated for 20 hrs by Western blotting method. Type of series: cell-based. The conditions noted are these: PC-12. In general terms: In western blotting, separated proteins are transferred to a membrane and probed.

Series [11] has as its system PC-12. Description: Cytoprotection activity against 6-OHDA-induced apoptosis in rat PC12 cells assessed as reduction in apoptotic nuclei levels at 10 and 20 uM pre-incubated for 24 hrs before 6-OHDA exposure for 5 hrs by Hoechst 33342 staining based fluorescent microscopy. Type of series: functional, cell-based. Put shortly: (§2)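 PC12 cells seeded 2×10^5/well, grown 1 day, pretreated with compound 24 h, then medium replaced with fresh medium containing 200 μM 6-OHDA or 500 μM H2O2 for 5 h; Hoechst 33342 added at 5 μg/mL final; condensed, brightly fluorescent nuclei counted as apoptotic under fluorescence microscopy.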

Series [12] deals with PC-12. Briefly: Cytoprotection activity against H2O2-induced apoptosis in rat PC12 cells assessed as reduction in apoptotic nuclei levels at 10 and 20 uM pre-incubated for 24 hrs before H2O2 exposure for 5 hrs by Hoechst 33342 staining based fluorescent microscopy. Type of series: functional, cell-based. Put shortly: as §2
The nature of series [13]: Antioxidant activity assessed as DPPH radical scavenging activity at 20 uM incubated for 30 mins by spectrophotometry. Type of series: physicochemical. Particulars: 0.5 h.
For series [14], the target named is T1, Nuclear factor erythroid 2-related factor 2 (Rattus norvegicus). Description: Induction of Nrf2-mediated antioxidant genes expression in rat PC12 cells assessed as increase in NQO1 protein expression at 10 and 20 uM incubated for 20 hrs by Western blotting method. Type of series: cell-based. The conditions noted are these: PC-12.
Series [15] relates to PC-12. Briefly: Cytoprotection activity against 6-OHDA-induced cytotoxicity in rat PC12 cells assessed as cell viability at 10 and 20 uM pre-incubated for 24 hrs before 6-OHDA exposure for 12 hrs in presence of shNrf2 by MTT assay. Type of series: functional, cell-based.
Series [16] relates to PC-12. Briefly: Induction of antioxidant defense system in rat PC12 cells assessed as increase in GSH level incubated for 24 hrs. Type of series: functional, cell-based. Put shortly:
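Total glutathione: cells extracted in KPE buffer (0.1% Triton X-100, 0.6% sulfosalicylic acid, 5 mM EDTA, 0.1 M PBS pH 7.5), sonicated on ice, centrifuged 3000 g 4 min at 4 °C; supernatant assayed enzymatically. PC12 cells 1×10^6 in 60-mm dishes, compound 24 h; stress lines add 500 μM H2O2 or 200 μM 6-OHDA 12 h.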

Series [17] concerns PC-12. Briefly: Cytoprotection activity against H2O2-induced cytotoxicity in rat PC12 cells assessed as cell viability at 10 and 20 uM pre-incubated for 24 hrs before H2O2 exposure for 12 hrs in presence of non-trageting shRNA by MTT assay. Type of series: functional, cell-based.
Series [18] concerns PC-12. Description: Induction of antioxidant genes expression in rat PC12 cells assessed as increase in TrxR1 mRNA level at 20 uM incubated for 12 hrs by qRT-PCR method. Type of series: functional, cell-based. In outline: as §1
(In general: Real-time PCR tracks product formation cycle by cycle.)

Series [19] has as its system PC-12. Description: Induction of antioxidant genes expression in rat PC12 cells assessed as increase in TrxR1 activity at 10 and 20 uM incubated for 20 hrs by TRFS-green dye based fluorescent microscopy. Type of series: functional, cell-based. In outline:
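PC12 cells 2×10^5/well, 24 h, then compound 20 h; TRFS-green added to 10 μM final and incubated 4 h at 37 °C in the dark; green fluorescence intensity imaged by fluorescence microscopy as relative cellular TrxR activity.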

Series [20] deals with PC-12. Briefly: Induction of antioxidant genes expression in rat PC12 cells assessed as increase in Trx1 mRNA level at 20 uM incubated for 12 hrs by qRT-PCR method. Type of series: functional, cell-based. Put shortly: as §1

Take `COc1ccc(/C=C/C(=O)N2CCCC2=O)cc1`: the Activity in series [1] is 80%; in [2], “Non-toxic”; in the series on PC-12 [8] it was “Dose-dependent effect”; in the series on PC-12 [9] it was “Dose-dependent effect”; in [13] it was “Not Active”. Moreover, the outcome (in the series with PC-12 [3]; in the series on PC-12 [4]; with PC-12 [5]; in [6]; with PC-12 [7]; in series [10]) was Active. Further, the outcome (in the series on PC-12 [11]; in the series with PC-12 [12]; in series [14]; with PC-12 [16]; in the series on PC-12 [17]; in the series on PC-12 [18]) was Active. Also, the result in the series with PC-12 [19] and with PC-12 [20] was Active. In the series on PC-12 [15], the result was inactive.

With `COc1cc(/C=C/C(=O)N2CCCCC2=O)cc(OC)c1OC`, the Activity in series [1] is 75%; in [2], “Non-toxic”; in the series on PC-12 [8] it was “Dose-dependent effect”; with PC-12 [9], “Dose-dependent effect”; in series [13], “Not Active”. In addition, the outcome (with PC-12 [3]; in the series on PC-12 [4]; with PC-12 [5]; in series [6]; in the series on PC-12 [7]; in [10]) was Active. Further, the result (in the series on PC-12 [11]; in the series with PC-12 [12]; in series [14]; in the series with PC-12 [16]; with PC-12 [17]; in the series with PC-12 [18]) was Active. Further, the outcome with PC-12 [19] and with PC-12 [20] was Active. The outcome with PC-12 [15] was inactive.
